Assay results collected from several papers.
Compare with care: the assays were run in different laboratories.
Target: SNF-related serine/threonine-protein kinase (SNRK, Homo sapiens, UniProt Q9NRH2)
One construct used (Q9NRH2 1-765): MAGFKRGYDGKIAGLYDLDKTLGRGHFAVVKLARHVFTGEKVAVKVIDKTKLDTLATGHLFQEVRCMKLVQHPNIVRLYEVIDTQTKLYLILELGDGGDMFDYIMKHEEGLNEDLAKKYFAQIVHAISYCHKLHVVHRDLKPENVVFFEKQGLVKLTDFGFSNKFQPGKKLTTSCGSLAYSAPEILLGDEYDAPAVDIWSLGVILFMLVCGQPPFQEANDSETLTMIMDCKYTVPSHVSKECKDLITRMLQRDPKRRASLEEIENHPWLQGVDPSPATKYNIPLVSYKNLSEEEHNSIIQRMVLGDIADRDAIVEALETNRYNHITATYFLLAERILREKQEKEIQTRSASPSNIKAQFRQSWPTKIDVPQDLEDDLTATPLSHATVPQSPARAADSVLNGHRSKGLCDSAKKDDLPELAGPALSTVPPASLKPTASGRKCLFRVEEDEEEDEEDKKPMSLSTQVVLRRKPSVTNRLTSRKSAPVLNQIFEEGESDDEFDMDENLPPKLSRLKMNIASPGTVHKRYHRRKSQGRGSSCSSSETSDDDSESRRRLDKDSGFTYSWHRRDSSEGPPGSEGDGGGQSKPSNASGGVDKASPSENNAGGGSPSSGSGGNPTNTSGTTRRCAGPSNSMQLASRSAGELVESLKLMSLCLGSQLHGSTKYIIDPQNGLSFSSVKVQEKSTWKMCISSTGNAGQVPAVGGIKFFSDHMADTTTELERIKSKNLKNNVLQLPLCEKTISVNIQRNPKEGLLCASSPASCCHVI

CN(C)c1ncc(F)c(-c2cnn3ncccc23)n1  remaining binding (binding; 1 µM): 100%
Cc1cnc(Nc2ccc(C(=O)N3CCC(N4CCCC4)CC3)cc2)nc1-c1cc2ccccc2s1  remaining binding (binding; competition with immobilised ligand; 1 µM): 100%
N[C@@H]1CCN(c2nccc(-c3cnn4ncccc34)n2)C1  remaining binding (binding; 1 µM): 100%
C[C@H](c1ccnc(Nc2nc3ccc(-c4cc(N(C)C)ncn4)cc3[nH]2)c1)N1CCN(C(=O)CC(F)(F)F)CC1  remaining binding (cell-free assay; competition with immobilised ligand; 0.1 µM): 100%
O=C(c1ccc(Nc2ncc(Cl)c(-c3ccc(Cl)s3)n2)cc1)N1CCC(N2CCCC2)CC1  remaining binding (binding; competition with immobilised ligand; 1 µM): 87%
COc1ncc2cc3ccccc3nc2c1C#N  remaining binding (cell-free assay; competition with immobilised ligand; 5 µM): 100%
O=c1nc(-c2ccccn2)sc2ccccc12  remaining binding (binding; competition with immobilised ligand; 1 µM): 100%
O=C(NCCCN1CCOCC1)c1ccc(Nc2nccc(-c3cc4ccccc4s3)n2)cc1  remaining binding (binding; competition with immobilised ligand; 1 µM): 99%
COc1cnc(Nc2cccc(S(N)(=O)=O)c2)nc1N1CCN(c2ccccc2)C(=O)C1  remaining binding (binding; competition with immobilised ligand; 1 µM): 85%
CCN1CCN(Cc2ccc(C(=O)Nc3ccc(C)c(Oc4ccc5c(c4)CC(=O)N5)c3)cc2C(F)(F)F)CC1  remaining binding (binding; competition with immobilised ligand; 1 µM): 98%
C[C@H]1CCN(c2nccc(-c3cnn4ncccc34)n2)C1  remaining binding (binding; 1 µM): 81%
FC(F)(F)Oc1cccc(-c2cnc3ccc(-c4ccncc4)nn23)c1  remaining binding (binding; competition with immobilised ligand; 5 µM): 71%
COc1cc(-c2cn(C3CCc4c(F)cccc4N(CC(F)(F)F)C3=O)nn2)ccc1-n1cnc(C)c1 (stereo not shown)  remaining binding (cell-free assay; competition with immobilised ligand; 1 µM): 100%
O=C(NCC1CCOCC1)c1n[nH]cc1NC(=O)c1c(F)cccc1F  remaining binding (binding; competition with immobilised ligand; 1 µM): 84%
CC(=O)N1CCC(c2ccc(C(=O)NC(=N)N)cc2C(F)(F)F)CC1  remaining binding (cell-free assay; competition with immobilised ligand; 1 µM): 100%
CN(C)c1nccc(-c2cnc3ncccn23)n1  remaining binding (binding; 1 µM): 91%
CS(=O)(=O)N1CCCC(NC(=O)[C@H](CCC2CCCCC2)NC(=O)c2ccc(CNc3ncnc4c3nnn4-c3ccccc3)cc2)C1 (stereo partly shown)  remaining binding (cell-free assay; competition with immobilised ligand; 0.1 µM): 81%
Cc1cnn2ncc(-c3ccnc(N(C)C)n3)c2c1  remaining binding (binding; 1 µM): 79%
COc1ccc2c(c1)O[C@@H](c1ccc(OC)c(OC)c1)C[C@H]2NC(=O)C1(c2ccc3c(c2)OC(F)(F)O3)CC1  remaining binding (cell-free assay; competition with immobilised ligand; 1 µM): 90%
C[C@@H](c1ccc(-n2cnc3c(N)ncnc32)cc1)N1CCc2nn(C)c(Cc3ccccc3)c2C1=O  remaining binding (binding; competition with immobilised ligand; 0.1 µM): 98%
c1cnn2ncc(-c3ccnc(N4CCC45COC5)n3)c2c1  remaining binding (binding; 1 µM): 67%
O=C(Nc1cccnn1)N1CCC(=Cc2cccc(Oc3ccc(C(F)(F)F)cn3)c2)CC1  remaining binding (cell-free assay; competition with immobilised ligand; 1 µM): 100%
